Measurements collected from several papers.
Lines come from different studies, so protocols differ.
Target: Death-associated protein kinase 1 (DAPK1, Homo sapiens, UniProt P53355)

| Structure (SMILES) | read-out | mode | method | tested at | quantity | result |
| --- | --- | --- | --- | --- | --- | --- |
| CS(=O)(=O)CCNCc1ccc(-c2ccc3ncnc(Nc4ccc(OCc5cccc(F)c5)c(Cl)c4)c3c2)o1 | cell-free assay |  |  | 0.5 µM | remaining signal | 107% |
| CS(=O)(=O)NCC[C@H](NC(=O)c1cncc2c1cnn2-c1ccc(F)cc1)c1ccnc(S(C)(=O)=O)c1 | cell-free assay |  | competition with immobilised ligand | 1 µM | remaining binding | 100% |
| CC(C)(C)c1nc2c(s1)c1nc(N)ncc1c1ccc(NS(=O)(=O)c3c(F)cccc3F)c(F)c12 | enzyme activity | inhibitor | radiometric | 1 µM | remaining activity | 79% |
| FC(F)c1nc2ccccc2n1-c1nc(N2CCOCC2)nc(N2CCOCC2)n1 | enzyme activity | inhibitor |  | 10 µM | remaining activity | 75% |
| CCOC(=O)c1cc2cc(-c3cc(C(=O)NCc4ccc(C(=O)O)cc4)nn3C)ccc2[nH]1 | cell-free assay |  | competition with immobilised ligand | 0.1 µM | remaining binding | 84% |
| CCN(CC)c1ccc(C2=NNC(=O)CC2C)cc1[N+](=O)[O-] (stereo not drawn) | enzyme activity | inhibitor |  | 10 µM | remaining activity | 105% |
| FC(F)(F)Oc1cccc(-c2cnc3ccc(-c4ccncc4)nn23)c1 | enzyme activity | inhibitor | radiometric | 5 µM | activity vs control | 91% |
| CS(=O)(=O)N1CCCC(NC(=O)[C@H](CCC2CCCCC2)NC(=O)c2ccc(CNc3ncnc4c3nnn4-c3ccccc3)cc2)C1 (stereo partly drawn) | cell-free assay |  | competition with immobilised ligand | 0.1 µM | remaining binding | 92% |
| N#CCCc1ccc2c(c1)-c1[nH]c3ccc([N+](=O)[O-])cc3c1CC(=O)N2 | cell-free assay |  |  | 0.5 µM | remaining signal | 96.5% |
| COc1cc(/C=C/C(=O)CC(=O)/C=C/c2ccc(O)c(OC)c2)ccc1O | enzyme activity | inhibitor |  | 1 µM | activity vs control | 93% |
| Cc1nc(N2CC[C@@H](O)C2)ncc1-c1cc(C(F)(F)F)cc2[nH]ncc12 | binding |  | competition with immobilised ligand | 1 µM | remaining binding | 89% |
| CN(C)C1CCN(CC#Cc2nn(C3CCCC3)c3nc(NCc4ccccc4)ncc23)C1 (stereo not drawn) | enzyme activity | inhibitor | FRET | 0.1 µM | inhibition | 1% |
| Cc1ccc(Nc2nccc(N(C)c3ccc4c(C)n(C)nc4c3)n2)cc1S(N)(=O)=O | enzyme activity | inhibitor |  | 0.3 µM | inhibition | 16% |
| Cc1ccc(NC(=O)c2ccc(C)c(C(F)(F)F)c2)cc1C#Cc1nn(C2CCC(O)CC2)c2ncnc(N)c12 (stereo not drawn) | cell-free assay |  |  | 10 µM | remaining signal | 97% |
| COc1cc(Nc2cnc(C#N)c(O[C@H](C)CN(C)C)n2)ncc1-c1cnn(C)c1 | enzyme activity | inhibitor | radiometric | 10 µM | remaining activity | 98% |
| Cc1noc([C@H]2C[C@@H](c3ccc(C(F)(F)F)cc3)CN(C(=O)N3CCS(=O)(=O)C3)C2)n1 | cell-free assay |  | competition with immobilised ligand | 1 µM | remaining binding | 100% |
| O=C1Nc2ccc(Cl)cc2C1=Cc1cc(Cl)c(O)c(Cl)c1 | cell-free assay |  |  | 0.5 µM | remaining signal | 90% |
| CC(C)(O)[C@H]1CC[C@H](Nc2ccc3ncc(-c4cccc(C(F)(F)F)c4)n3n2)CC1 | enzyme activity | inhibitor |  | 1 µM | remaining activity | 110% |
